Results from different studies.
In brackets after ≈: the same amount, converted by molar mass.
Organism: Candida albicans
Read-out: microbial growth

Structure (SMILES)	method	strain	concentration	time	endpoint	result
N#Cc1c(-c2ccc(OCc3ccccc3)cc2)c(C(N)=O)c(N)n(N)c1=O	well diffusion	ATCC10231	500 µg/mL		inhibition zone	10 mm
O=C(C=Cc1ccc(O)c(O)c1)OCc1ccccc1	broth dilution	SC5314			MIC	64 µg/mL (≈ 237 µM)
Cc1nn(-c2ccccc2)c2c1C(c1ccc(Cl)cc1)N(C(=O)c1ccncc1)N2 (centres unmarked)		MTCC183			MIC	0.25 µg/mL (≈ 0.601 µM)
N#Cc1c(-c2ccc(OCc3ccccc3)cc2)c(C(N)=S)c(N)n(N)c1=O	well diffusion	ATCC10231	500 µg/mL		inhibition zone	10 mm
COc1cc(Cc2cnc(N)nc2N)cc(OC)c1OC	broth dilution	SC5314			MIC	64 µg/mL (≈ 220 µM)
C[C@@H]1[C@H](O)[C@@H](C)/C=C/C=C/C=C/C=C/C=C/C=C/C=C/[C@H](O[C@@H]2O[C@H](C)[C@@H](O)[C@H](N)[C@@H]2O)C[C@@H]2O[C@](O)(C[C@@H](O)C[C@@H](O)[C@H](O)CC[C@@H](O)C[C@@H](O)CC(=O)O[C@H]1C)C[C@H](O)[C@H]2C(=O)O	broth dilution	ATCC60193		24 h	MIC	2 µg/mL (≈ 2.16 µM)
COc1ccc(C2c3c(C)nn(-c4ccccc4)c3NN2C(=O)c2ccncc2)cc1 (centres unmarked)		MTCC183			MIC	16 µg/mL (≈ 38.9 µM)
CC(=O)Oc1ccc(-c2c(C(N)=O)c(N)n(N)c(=O)c2C#N)cc1	well diffusion	ATCC10231	500 µg/mL		inhibition zone	12 mm
CC1CCC(C(C)C)C(OC(=O)C=Cc2ccc(O)c(O)c2)C1 (centres unmarked)	broth dilution	SC5314			MIC	8 µg/mL (≈ 25.1 µM)
Cc1nn(-c2ccccc2)c2c1C(c1ccc([N+](=O)[O-])cc1)N(C(=O)c1ccncc1)N2 (centres unmarked)		MTCC183			MIC	> 100 µg/mL
N#Cc1c(-c2ccc(Cl)cc2Cl)c(C(N)=O)c(N)n(N)c1=O	well diffusion	ATCC10231	500 µg/mL		inhibition zone	9 mm
COC1=CC(=O)c2ccccc2C1=O	broth dilution	ATCC60193		24 h	MIC	25 µg/mL (≈ 133 µM)
Clc1ccccc1C(c1ccccc1)(c1ccccc1)n1ccnc1		MTCC183			MIC	0.5 µg/mL (≈ 1.45 µM)
OC(Cn1cncn1)(Cn1cncn1)c1ccc(F)cc1F	broth dilution	SC5314			MIC	0.25 µg/mL (≈ 0.816 µM)
Cc1nn(-c2ccccc2)c2c1C(c1ccc(O)cc1)N(C(=O)c1ccncc1)N2 (centres unmarked)		MTCC183			MIC	64 µg/mL (≈ 161 µM)
Cc1ccccc1NC(=O)C=Cc1ccc(O)c(O)c1	broth dilution	SC5314			MIC	32 µg/mL (≈ 119 µM)
CN(C)c1ccc(-c2c(C(N)=O)c(N)n(N)c(=O)c2C#N)cc1	well diffusion	ATCC10231	500 µg/mL		inhibition zone	12 mm
